Source: ChEMBL document CHEMBL1782009, “Synthesis and characterization of new types of halogenated and alkylated imidazolidineiminothiones and a comparative study of their antitumor, antibacterial, and antifungal activities” (Eur J Med Chem, 2011)
In brackets after ≈: the same amount, converted by molar mass.

Columns and labels:
[1] = system: Candida albicans; assay: Fungicidal activity against Candida albicans IMRU 3669 by broth microtiter MIC test; type: functional
[2] = system: Escherichia coli; assay: Antibacterial activity against Escherichia coli NCTC 10416 at 5 mg/ml after 24 hrs by agar disc diffusion method; type: functional; conditions: NCTC 10416, 24 h, read-out: DIZ
Outline: (§1)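 Agar well-diffusion using 1 cm wells, each loaded with 100 of compound solution (5 mg/mL in DMF). Bacteria were maintained on nutrient agar and plated as a standard suspension. Plates were incubated 24 h at 35 °C, and inhibition zone diameters were measured.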

[3] = system: Escherichia coli; assay: Antibacterial activity against Escherichia coli NCTC 10416 by macrotube dilution method; type: functional
Outline: (§2)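 Macrotube twofold dilution following CLSI guidelines, with 15 tubes per organism. Tube 1 held 2 mg compound in 2.0 mL DMF and tubes 2–14 held 1.0 mL broth; 1.0 mL was carried serially, and tube 15 was the control. Colonies were suspended in 5.0 mL broth, then 0.2 mL was diluted into 40 mL, and 1.0 mL was added per tube. Bacteria were grown in nutrient broth at 37 °C overnight; fungi in Czapek's Dox at 30 °C for 72 h.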

[4] = system: Staphylococcus aureus; assay: Antibacterial activity against Staphylococcus aureus NCTC 7447 by macrotube dilution method; type: functional; outline: as §2
[5] = system: Escherichia coli; assay: Bactericidal activity against Escherichia coli NCTC 10416 by broth microtiter MIC test; type: functional
[6] = Antitumor activity against mouse EAC cells assessed as inhibition of cell viability at 100 ug/ml by Trypan blue assay; type: functional; conditions: Ehrlich
Outline: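 EAC cells were taken by needle aspiration of ascitic fluid from preinoculated mice and diluted 1:10 in saline. Then 0.1 mL of cell suspension, 0.8 mL RPMI 1640 and 0.1 mL compound were incubated 2 h at 37 °C. Dead cells were counted by trypan blue exclusion, and % non-viable = non-viable/total cells × 100.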

[7] = system: Candida albicans; assay: Antifungal activity against Candida albicans IMRU 3669 at 5 mg/ml by agar disc diffusion method; type: functional; conditions: read-out: DIZ
[8] = system: Micrococcus luteus; assay: Bactericidal activity against Sarcina lutea ATCC 934 by broth microtiter MIC test; type: functional
[9] = system: Bacillus subtilis; assay: Antibacterial activity against Bacillus subtilis NCTC 1040 at 5 mg/ml after 24 hrs by agar disc diffusion method; type: functional; conditions: NCTC 1040, 24 h, read-out: DIZ; outline: as §1
[10] = system: Aspergillus flavus; assay: Fungicidal activity against Aspergillus flavus by broth microtiter MIC test; type: functional
[11] = system: Aspergillus flavus; assay: Antifungal activity against Aspergillus flavus after 72 hrs by macrotube dilution method; type: functional; outline: as §2
[12] = system: Bacillus subtilis; assay: Antibacterial activity against Bacillus subtilis NCTC 1040 by macrotube dilution method; type: functional; outline: as §2
[13] = system: Micrococcus luteus; assay: Antibacterial activity against Sarcina lutea ATCC 934 at 5 mg/ml after 24 hrs by agar disc diffusion method; type: functional; conditions: ATCC 934, 24 h, read-out: DIZ; outline: as §1
[14] = system: Staphylococcus aureus; assay: Antibacterial activity against Staphylococcus aureus NCTC 7447 at 5 mg/ml after 24 hrs by agar disc diffusion method; type: functional; conditions: NCTC 7447, 24 h, read-out: DIZ; outline: as §1
[15] = system: Aspergillus flavus; assay: Antifungal activity against Aspergillus flavus at 5 mg/ml by agar disc diffusion method; type: functional; conditions: read-out: DIZ
[16] = system: Micrococcus luteus; assay: Antibacterial activity against Sarcina lutea ATCC 934 by macrotube dilution method; type: functional; outline: as §2
[17] = system: Candida albicans; assay: Antifungal activity against Candida albicans IMRU 3669 after 72 hrs by macrotube dilution method; type: functional; conditions: IMRU 3669, 72 h; outline: as §2
[18] = system: Staphylococcus aureus; assay: Bactericidal activity against Staphylococcus aureus NCTC 7447 by broth microtiter MIC test; type: functional
[19] = system: Bacillus subtilis; assay: Bactericidal activity against Bacillus subtilis NCTC 1040 by broth microtiter MIC test; type: functional
[20] = system: HCT-116; assay: Cytotoxicity against human HCT116 cells assessed as surviving fraction at 5 ug/ml after 48 hrs by SRB assay relative to control; type: functional
Outline: (§3)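 SRB assay per Skehan: compounds at 5.0, 12.5, 25 and 50 were added to cell monolayers in triplicate wells per dose for 48 h at 37 °C, 5% CO2. Cells were then fixed and stained with SRB, excess stain was removed with acetic acid, and bound dye was recovered in Tris EDTA. Surviving fraction was plotted against concentration, and IC50 was read from the dose–response curves.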

[21] = system: HEp-2; assay: Cytotoxicity against human Hep2 cells assessed as surviving fraction at 5 ug/ml after 48 hrs by SRB assay relative to control; type: functional; outline: as §3
[22] = system: HepG2; assay: Cytotoxicity against human HepG2 cells assessed as surviving fraction at 12.5 ug/ml after 48 hrs by SRB assay relative to control; type: functional; outline: as §3
[23] = system: HepG2; assay: Cytotoxicity against human HepG2 cells assessed as surviving fraction at 50 ug/ml after 48 hrs by SRB assay relative to control; type: functional; outline: as §3
[24] = system: HepG2; assay: Cytotoxicity against human HepG2 cells after 48 hrs by SRB assay; type: functional, cell-based; conditions: HepG2, 48 h; outline: as §3
[25] = system: MCF7; assay: Cytotoxicity against human MCF7 cells assessed as surviving fraction at 50 ug/ml after 48 hrs by SRB assay relative to control; type: functional; outline: as §3
[26] = system: HEp-2; assay: Cytotoxicity against human Hep2 cells after 48 hrs by SRB assay; type: functional, cell-based; conditions: HEp-2, 48 h; outline: as §3
[27] = system: HepG2; assay: Cytotoxicity against human HepG2 cells assessed as surviving fraction at 5 ug/ml after 48 hrs by SRB assay relative to control; type: functional; outline: as §3
[28] = system: HeLa; assay: Cytotoxicity against human HeLa cells assessed as surviving fraction at 12.5 ug/ml after 48 hrs by SRB assay relative to control; type: functional; outline: as §3
[29] = system: HeLa; assay: Cytotoxicity against human HeLa cells assessed as surviving fraction at 25 ug/ml after 48 hrs by SRB assay relative to control; type: functional; outline: as §3
[30] = system: HEp-2; assay: Cytotoxicity against human Hep2 cells assessed as surviving fraction at 50 ug/ml after 48 hrs by SRB assay relative to control; type: functional; outline: as §3
[31] = system: HeLa; assay: Cytotoxicity against human HeLa cells after 48 hrs by SRB assay; type: functional, cell-based; outline: as §3
[32] = system: HEp-2; assay: Cytotoxicity against human Hep2 cells assessed as surviving fraction at 25 ug/ml after 48 hrs by SRB assay relative to control; type: functional; outline: as §3
[33] = system: HeLa; assay: Cytotoxicity against human HeLa cells assessed as surviving fraction at 5 ug/ml after 48 hrs by SRB assay relative to control; type: functional; outline: as §3
[34] = system: MCF7; assay: Cytotoxicity against human MCF7 cells assessed as surviving fraction at 12.5 ug/ml after 48 hrs by SRB assay relative to control; type: functional; outline: as §3
[35] = system: HepG2; assay: Cytotoxicity against human HepG2 cells assessed as surviving fraction at 25 ug/ml after 48 hrs by SRB assay relative to control; type: functional; outline: as §3
[36] = system: MCF7; assay: Cytotoxicity against human MCF7 cells after 48 hrs by SRB assay; type: functional, cell-based; conditions: MCF7, 48 h; outline: as §3
[37] = system: MCF7; assay: Cytotoxicity against human MCF7 cells assessed as surviving fraction at 25 ug/ml after 48 hrs by SRB assay relative to control; type: functional; outline: as §3
[38] = system: HEp-2; assay: Cytotoxicity against human Hep2 cells assessed as surviving fraction at 12.5 ug/ml after 48 hrs by SRB assay relative to control; type: functional; outline: as §3
[39] = system: HCT-116; assay: Cytotoxicity against human HCT116 cells assessed as surviving fraction at 50 ug/ml after 48 hrs by SRB assay relative to control; type: functional; outline: as §3
[40] = system: HeLa; assay: Cytotoxicity against human HeLa cells assessed as surviving fraction at 50 ug/ml after 48 hrs by SRB assay relative to control; type: functional; outline: as §3
[41] = system: HCT-116; assay: Cytotoxicity against human HCT116 cells assessed as surviving fraction at 25 ug/ml after 48 hrs by SRB assay relative to control; type: functional; outline: as §3
[42] = system: HCT-116; assay: Cytotoxicity against human HCT116 cells assessed as surviving fraction at 12.5 ug/ml after 48 hrs by SRB assay relative to control; type: functional; outline: as §3
[43] = system: MCF7; assay: Cytotoxicity against human MCF7 cells assessed as surviving fraction at 5 ug/ml after 48 hrs by SRB assay relative to control; type: functional; outline: as §3
[44] = system: HCT-116; assay: Cytotoxicity against human HCT116 cells after 48 hrs by SRB assay; type: functional, cell-based; conditions: HCT-116, 48 h; outline: as §3

Q: Which results are given for `N=C1C(=S)N(c2ccccc2)C(=O)N1Cc1ccccc1`?
A: MFC [1]: 64.5 µg/mL (≈ 218 µM); zone of inhibition at 5000 µg/mL [2]: 23.5 mm; MIC [3]: 16.1 µg/mL (≈ 54.5 µM); MIC [4]: 64.5 µg/mL (≈ 218 µM); MBC [5]: 16.1 µg/mL (≈ 54.5 µM); inhibition at 100 µg/mL [6]: 60%; zone of inhibition at 5000 µg/mL [7]: 24 mm; MBC [8]: 32.3 µg/mL (≈ 109 µM); zone of inhibition at 5000 µg/mL [9]: 21.5 mm; MFC [10]: 250 µg/mL (≈ 846 µM); MIC [11]: 250 µg/mL (≈ 846 µM); MIC [12]: 64.5 µg/mL (≈ 218 µM); zone of inhibition at 5000 µg/mL [13]: 20 mm; zone of inhibition at 5000 µg/mL [14]: 22 mm; zone of inhibition at 5000 µg/mL [15]: 17 mm; MIC [16]: 32.3 µg/mL (≈ 109 µM); MIC [17]: 64.5 µg/mL (≈ 218 µM); MBC [18]: 64.5 µg/mL (≈ 218 µM); MBC [19]: 64.5 µg/mL (≈ 218 µM)

Q: Which Activity [20] does the source give for `COc1ccc(N2C(=O)N(c3ccc(C)cc3)C(=N)C2=S)c(OC)c1` here?
A: 0.38

Q: And the Activity [21]?
A: 0.6

Q: And the Activity [22]?
A: 0.22

Q: And the Activity [23]?
A: 0.24

Q: What about the zone of inhibition at 5000 µg/mL [2] of the same compound?
A: 25.5 mm

Q: And the IC50 [24]?
A: 6.78 µg/mL (≈ 19.1 µM)

Q: And the Activity [25]?
A: 0.29

Q: And the IC50 [26]?
A: 7.09 µg/mL (≈ 19.9 µM)

Q: What about the Activity [27] of the same compound?
A: 0.6

Q: And the Activity [28]?
A: 0.14

Q: What about the Activity [29] of the same compound?
A: 0.22

Q: And the Activity [30]?
A: 0.3

Q: What about the IC50 [31] of the same compound?
A: 2.97 µg/mL (≈ 8.36 µM)

Q: And the Activity [32]?
A: 0.16

Q: What about the inhibition at 100 µg/mL [6] of the same compound?
A: 70%

Q: And the zone of inhibition at 5000 µg/mL [7]?
A: 17.5 mm

Q: And the Activity [33]?
A: 0.24

Q: And the Activity [34]?
A: 0.21

Q: And the zone of inhibition at 5000 µg/mL [9]?
A: 22.5 mm

Q: And the Activity [35]?
A: 0.23

Q: And the IC50 [36]?
A: 4.34 µg/mL (≈ 12.2 µM)

Q: And the Activity [37]?
A: 0.21

Q: What about the Activity [38] of the same compound?
A: 0.31

Q: What about the Activity [39] of the same compound?
A: 0.26

Q: And the Activity [40]?
A: 0.26

Q: What about the zone of inhibition at 5000 µg/mL [13] of the same compound?
A: 25 mm

Q: And the zone of inhibition at 5000 µg/mL [14]?
A: 22 mm

Q: What about the Activity [41] of the same compound?
A: 0.2

Q: What about the zone of inhibition at 5000 µg/mL [15] of the same compound?
A: 14 mm

Q: And the Activity [42]?
A: 0.15

Q: What about the Activity [43] of the same compound?
A: 0.43

Q: What about the IC50 [44] of the same compound?
A: 4.04 µg/mL (≈ 11.4 µM)
